This note sets out measurements from ChEMBL document CHEMBL3272210, “Effect of the solvent-dependent conformational system of hydroxyureas on predicted vs. observed log P” (J Med Chem, 1977).

Data set [1] can be described thus: Octanol-water partition coefficient, log P of the compound after 72 hrs. The data set is classed as physicochemical. The essentials:
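Known amounts (100 mg, 500 mg, 1.0 g) are shaken in equal volumes of 1-octanol and water pH 7.4 for 72 h, the optimal time. The aqueous layer is lyophilized, and the recovered compound is weighed and purity-checked. Values were cross-checked by colorimetry or UV for some compounds.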

Data set [2] is filed under the species Rattus norvegicus. Put plainly: Inhibition of rat hepatoma ribonucleotide reductase using ATP relative to hydroxyurea. The essentials: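 Same 32P-CDP reduction assay, 30 min, 37 °C, ATP 2.1 mM, aqueous inhibitor. Each determination includes hydroxyurea as positive control. ID50 (four levels, two trials each) is divided relative to that run's hydroxyurea ID50, and ratios are averaged across determinations.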

The species entered for data set [3] is Rattus norvegicus. Kind of data set: Inhibition of rat hepatoma ribonucleotide reductase using ATP and Me2SO solvent. The method, boiled down: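 Rat Novikoff ascites hepatoma reductase, partially purified, assayed in 8.3 mM phosphate pH 7, 2.1 mM ATP, 4.2 mM MgAc2, 0.04 mM ferrous ammonium sulfate, 6.3 mM DTT, 1.0 μM thioredoxin, 0.17 mM 32P-CDP. Inhibitor is predissolved in DMSO and diluted to 1% DMSO final, then added on ice before enzyme, followed by 30 min at 37 °C. Dowex-50 readout. ID50 extrapolated from four concentrations tested in duplicate.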

Data set [4] concerns L1210. Put plainly: Antitumor activity against mouse L1210 cells xenografted in host assessed as growth inhibition treated ip for 9 days. The data set is classed as functional.
For data set [5], the species on record is Rattus norvegicus. Kind of data set: Inhibition of rat hepatoma ribonucleotide reductase using ATP. The essentials: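 Partially purified rat Novikoff ascites hepatoma reductase (~0.2 mg) in pH 7 phosphate (8.3 mM) with 2.1 mM ATP, 4.2 mM MgAc2, Fe2+ (0.04 mM), 6.3 mM DTT, 1.0 μM rat thioredoxin and 0.17 mM 32P-CDP. Aqueous inhibitor is present before enzyme is added on ice, then 37 °C for 30 min. Perchloric acid stop, Dowex-50 product separation. Four concentrations, duplicate trials, ID50 by graphing/extrapolation.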

For data set [6], the species on record is Rattus norvegicus. Put plainly: Inhibition of rat hepatoma ribonucleotide reductase using ATP and Me2SO solvent relative to hydroxyurea.

SMILES strings stand for the structures. Some results are limits rather than exact numbers.

In data set [1], `CCCCNC(=O)NO` displayed a logP at 72 h of 0.32. The Ratio in data set [2] amounted to 6.8. This compound had an ID50 in data set [3] of 750 µM.

Consider `O=C(NO)Nc1ccccc1`, for which the logP at 72 h in data set [1] was found to be 0.41.

On to `CC(C)(C)NC(=O)NO`, for which the logP at 72 h in data set [1] was determined as 0.5. The Ratio in data set [2] turned out to be 9.5. Moreover, the ID50 in data set [3] was 400 µM.

Take `CN(O)C(N)=O`: the lipophilicity (logP) at 72 h in data set [1] is -0.46. The Ratio in data set [2] was determined as 0.9. Further, the T/C in data set [4] is reported as 162%. The ID50 in data set [5] was found to be 100 µM.

`CCCNC(=O)NO` displayed a logP at 72 h in data set [1] of 0.22. Besides, the Ratio in data set [2] and in data set [6] was 3.8 each time. Also, the T/C in data set [4] is reported as 146%. In addition, the ID50 in data set [5] and in data set [3] was 340 µM throughout.

With `CC(C)NC(=O)NO`, the logP at 72 h in data set [1] is 0.2. In addition, in data set [2], the Ratio stood at 19. Besides, the T/C in data set [4] is less than 125%. In data set [5], this compound registered an ID50 of 800 µM.

The compound `O=C(NO)Nc1ccc(Cl)cc1` yielded a log partition coefficient (logP) at 72 h in data set [1] of 1.39.

Consider `CCN(O)C(N)=O`, for which the logP at 72 h in data set [1] is -0.1. Also, the Ratio in data set [2] turned out to be 1.5. Also, the T/C in data set [4] worked out at 168%. Moreover, the ID50 in data set [5] was determined as 170 µM.

The compound `CCNC(=O)NO` displayed a lipophilicity (logP) at 72 h in data set [1] of -0.76. Also, the T/C in data set [4] was determined as 137%.

`NC(=O)NO` [HYDROXYUREA]: in data set [1], the log partition coefficient (logP) at 72 h is -1.27. In addition, the Ratio in data set [2] was 1. The T/C in data set [4] is on record as 291%. For the same compound, in data set [5], the ID50 was determined as 110 µM.
